Calls of active or inactive are those of the source. The calls are words filed in the database; no cut-off is given here.
What was measured:
[1] = biological target: T1, Transient receptor potential cation channel subfamily A member 1 (Homo sapiens, UniProt O75762); test: Antagonist activity at human TRPA1 expressed in human IMR90 cells assessed as inhibition of acrolein-induced calcium influx at 30 uM after 40 mins by fluorescence analysis; format: functional, cell-based; details: IMR-90
Summary of the method: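 IMR90 fetal lung fibroblasts, which constitutively express human TRPA1, were grown in DMEM with 10% FBS and 2 mM L-glutamine at 37 °C under 5% CO₂, then plated on glass coverslips to 60% confluence. Cells were loaded with Fura-2 AM for 40 min at 37 °C in HEPES buffer (pH 7.4, 0.1% BSA). Single-cell F340/F380 ratio was recorded during acrolein challenge in the presence of antagonist. %inhibition is mean ± SEM from ≥25 cells across three experiments; IC₅₀ (with CI) comes from a variable-slope sigmoidal fit.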

[2] = biological target: T1, Transient receptor potential cation channel subfamily A member 1; test: Antagonist activity at human TRPA1 expressed in human IMR90 cells assessed as inhibition of acrolein-induced calcium influx at 3 uM after 40 mins by fluorescence analysis; format: functional, cell-based; details: IMR-90
[3] = biological target: T1, Transient receptor potential cation channel subfamily A member 1; test: Antagonist activity at human TRPA1 expressed in human IMR90 cells assessed as inhibition of acrolein-induced calcium influx after 40 mins by fluorescence analysis
[4] = biological target: Transient receptor potential cation channel subfamily A member 1 (Rattus norvegicus, UniProt Q6RI86); test: (§1) Antagonist activity at Sprague-Dawley rat TRPA1 expressed in rat DRG neurons assessed as inhibition of acrolein-induced calcium influx after 40 mins by fluorescence analysis; format: functional
Summary of the method: (§2)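 DRG neurons came from male Sprague–Dawley rats (100 g). Ganglia were digested in HBSS with collagenase 1A (2 mg/ml) and trypsin (1 mg/ml) for 35 min at 37 °C, dissociated through 23–25 G needles in medium with 10% FBS and 10% horse serum, then filtered and centrifuged. Neurons were loaded with Fura-2 AM for 40 min at 37 °C in HEPES buffer (pH 7.4). F340/F380 was recorded under acrolein with antagonist present. %inhibition is mean ± SEM from ≥20 neurons across three experiments; IC₅₀ comes from a variable-slope sigmoidal fit.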

[5] = biological target: T1, Transient receptor potential cation channel subfamily A member 1; test: Antagonist activity at human TRPA1 expressed in CHO cells assessed as inhibition of calcium influx; format: functional, cell-based
[6] = biological target: Transient receptor potential cation channel subfamily A member 1 (Rattus norvegicus) (UniProt Q6RI86); test: Antagonist activity at Sprague-Dawley rat TRPA1 expressed in rat DRG neurons assessed as inhibition of acrolein-induced calcium influx at 3 uM after 40 mins by fluorescence analysis; format: functional; summary of the method: as §2
[7] = biological target: Transient receptor potential cation channel subfamily V member 1 (Rattus norvegicus) (UniProt O35433); test: Antagonist activity at Sprague-Dawley rat TRPV1 expressed in rat DRG neurons assessed as inhibition of capsaicin-induced calcium influx after 40 mins by fluorescence analysis; format: functional
[8] = biological target: Transient receptor potential cation channel subfamily A member 1 (Rattus norvegicus) (UniProt Q6RI86); test: Antagonist activity at Sprague-Dawley rat TRPA1 expressed in rat DRG neurons assessed as inhibition of acrolein-induced calcium influx at 30 uM after 40 mins by fluorescence analysis; format: functional; summary of the method: as §2
[9] = biological target: Transient receptor potential cation channel subfamily A member 1 (Rattus norvegicus) (UniProt Q6RI86); test: as §1; format: functional; summary of the method: as §2
[10] = biological target: T1, Transient receptor potential cation channel subfamily A member 1; details: IMR-90, 1 uM

Chain of Transient receptor potential cation channel subfamily A member 1 (Rattus norvegicus, UniProt Q6RI86) (Q6RI86 whole entry): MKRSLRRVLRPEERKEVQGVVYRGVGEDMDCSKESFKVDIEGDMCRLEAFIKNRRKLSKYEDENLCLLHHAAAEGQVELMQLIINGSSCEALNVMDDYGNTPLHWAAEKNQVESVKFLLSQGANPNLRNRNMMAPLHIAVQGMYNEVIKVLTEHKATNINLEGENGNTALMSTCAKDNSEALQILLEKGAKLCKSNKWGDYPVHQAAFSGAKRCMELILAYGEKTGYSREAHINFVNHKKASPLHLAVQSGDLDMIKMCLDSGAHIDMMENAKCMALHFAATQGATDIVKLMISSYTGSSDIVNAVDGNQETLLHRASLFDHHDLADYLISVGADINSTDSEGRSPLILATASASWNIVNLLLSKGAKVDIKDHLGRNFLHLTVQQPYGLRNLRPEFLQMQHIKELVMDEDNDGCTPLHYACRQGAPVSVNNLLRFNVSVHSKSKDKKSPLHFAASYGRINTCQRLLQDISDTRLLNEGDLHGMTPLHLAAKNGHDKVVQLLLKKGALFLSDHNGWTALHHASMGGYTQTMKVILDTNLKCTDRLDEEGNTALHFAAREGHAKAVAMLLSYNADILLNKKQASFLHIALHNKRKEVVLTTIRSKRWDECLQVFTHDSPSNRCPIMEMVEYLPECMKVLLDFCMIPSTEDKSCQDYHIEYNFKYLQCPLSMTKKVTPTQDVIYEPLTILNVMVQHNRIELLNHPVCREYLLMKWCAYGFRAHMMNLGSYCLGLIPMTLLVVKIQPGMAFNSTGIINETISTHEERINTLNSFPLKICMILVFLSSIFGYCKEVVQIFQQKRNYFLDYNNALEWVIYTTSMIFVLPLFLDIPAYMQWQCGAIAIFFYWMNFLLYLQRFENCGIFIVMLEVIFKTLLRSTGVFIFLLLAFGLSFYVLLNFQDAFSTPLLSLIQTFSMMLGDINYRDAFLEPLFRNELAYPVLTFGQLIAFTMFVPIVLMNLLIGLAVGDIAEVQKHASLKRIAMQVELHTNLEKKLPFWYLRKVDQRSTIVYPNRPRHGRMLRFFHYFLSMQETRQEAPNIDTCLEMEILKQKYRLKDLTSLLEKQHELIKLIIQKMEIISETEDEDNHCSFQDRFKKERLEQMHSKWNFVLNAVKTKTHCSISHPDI
Chain of Transient receptor potential cation channel subfamily A member 1 (Rattus norvegicus) (Q6RI86 whole entry): as above
T1 sequence (O75762 whole entry): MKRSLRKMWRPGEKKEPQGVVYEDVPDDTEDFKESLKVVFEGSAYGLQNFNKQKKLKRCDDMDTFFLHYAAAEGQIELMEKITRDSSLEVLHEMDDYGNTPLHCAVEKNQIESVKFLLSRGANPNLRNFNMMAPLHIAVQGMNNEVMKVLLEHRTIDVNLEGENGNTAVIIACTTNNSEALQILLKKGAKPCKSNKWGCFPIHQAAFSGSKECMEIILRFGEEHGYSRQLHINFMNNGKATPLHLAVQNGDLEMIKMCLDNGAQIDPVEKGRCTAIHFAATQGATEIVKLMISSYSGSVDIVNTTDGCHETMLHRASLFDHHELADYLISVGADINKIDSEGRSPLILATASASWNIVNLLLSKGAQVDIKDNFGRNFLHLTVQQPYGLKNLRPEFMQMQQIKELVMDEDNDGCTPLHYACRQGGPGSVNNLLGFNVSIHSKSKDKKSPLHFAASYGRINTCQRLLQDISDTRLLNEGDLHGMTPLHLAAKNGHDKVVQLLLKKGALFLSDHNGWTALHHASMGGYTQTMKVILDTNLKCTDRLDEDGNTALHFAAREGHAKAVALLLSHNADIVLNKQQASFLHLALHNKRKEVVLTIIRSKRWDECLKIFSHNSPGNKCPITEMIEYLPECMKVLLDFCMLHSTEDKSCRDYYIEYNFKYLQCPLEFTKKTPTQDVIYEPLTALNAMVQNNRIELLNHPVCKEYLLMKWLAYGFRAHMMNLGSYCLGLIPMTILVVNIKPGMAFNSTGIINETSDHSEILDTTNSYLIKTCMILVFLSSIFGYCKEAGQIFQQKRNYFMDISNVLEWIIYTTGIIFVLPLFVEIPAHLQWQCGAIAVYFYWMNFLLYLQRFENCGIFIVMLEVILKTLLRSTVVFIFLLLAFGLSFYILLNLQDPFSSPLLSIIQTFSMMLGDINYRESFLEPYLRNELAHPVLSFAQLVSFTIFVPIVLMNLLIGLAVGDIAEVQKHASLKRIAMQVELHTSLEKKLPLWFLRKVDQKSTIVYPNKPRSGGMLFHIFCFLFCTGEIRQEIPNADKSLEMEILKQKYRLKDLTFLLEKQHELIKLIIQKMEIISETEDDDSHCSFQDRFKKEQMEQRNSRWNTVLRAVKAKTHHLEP
Chain of Transient receptor potential cation channel subfamily V member 1 (Rattus norvegicus) (O35433 whole entry): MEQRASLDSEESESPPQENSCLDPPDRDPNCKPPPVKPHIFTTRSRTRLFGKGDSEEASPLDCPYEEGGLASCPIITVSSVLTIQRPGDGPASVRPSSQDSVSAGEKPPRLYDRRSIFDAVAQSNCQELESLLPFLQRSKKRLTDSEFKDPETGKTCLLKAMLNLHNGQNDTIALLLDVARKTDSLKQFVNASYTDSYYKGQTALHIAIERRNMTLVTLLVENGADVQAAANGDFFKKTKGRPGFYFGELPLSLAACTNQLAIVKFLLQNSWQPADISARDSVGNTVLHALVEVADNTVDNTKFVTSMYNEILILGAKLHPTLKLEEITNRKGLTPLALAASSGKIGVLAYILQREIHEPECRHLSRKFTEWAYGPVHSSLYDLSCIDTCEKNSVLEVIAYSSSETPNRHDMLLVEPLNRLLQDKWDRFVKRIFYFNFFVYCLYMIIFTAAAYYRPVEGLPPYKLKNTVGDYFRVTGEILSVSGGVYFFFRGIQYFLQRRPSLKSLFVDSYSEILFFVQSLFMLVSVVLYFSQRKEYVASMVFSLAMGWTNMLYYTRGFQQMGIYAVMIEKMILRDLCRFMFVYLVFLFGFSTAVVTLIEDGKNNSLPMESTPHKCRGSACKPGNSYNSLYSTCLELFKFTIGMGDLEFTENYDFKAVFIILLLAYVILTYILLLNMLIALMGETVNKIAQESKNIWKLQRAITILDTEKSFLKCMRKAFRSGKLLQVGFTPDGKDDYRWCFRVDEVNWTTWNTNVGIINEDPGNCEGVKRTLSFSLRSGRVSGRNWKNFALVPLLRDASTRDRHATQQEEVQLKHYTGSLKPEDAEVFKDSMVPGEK

Row | inhibition [1] [%] | inhibition [6] [%] | inhibition [8] [%] | Compound | also measured
1 | < 50 |  |  | Cn1c(=O)c2c(ccn2CC(=O)Nc2ccc(N3CCOCC3)cc2)n(C)c1=O | 
2 | 98.8 | 40.2 | 99.5 | COc1cccc(C2NC(=S)NC3=C2C(=O)c2ccccc23)c1 (centres undefined) | inhibition [2]: 83.1%; IC50 [3]: 1500 nM; IC50 [4]: 3400 nM; IC50 [5]: 128 nM; inhibition [7]: inactive
3 | < 50 |  |  | Cn1c(=O)c2c(ccn2CC(=O)Nc2ccc(F)cc2F)n(C)c1=O | 
4 |  | 36.8 | 99.5 | Cn1c(=O)c2c(ccn2CC(=O)Nc2ccc(OC(F)(F)F)cc2)n(C)c1=O | 
5 |  | 10.7 | 95.8 | Cn1c(=O)c2c(ccn2CC(=O)Nc2ccc(C(C)(C)C)cc2)n(C)c1=O | 
6 | 82.8 | 3.6 | 99.2 | Cn1c(=O)c2c(ccn2CC(=O)Nc2nc(-c3ccc(F)cc3)cs2)n(C)c1=O | inhibition [2]: 47.9%; IC50 [3]: 4100 nM
7 | 97.5 | 80.7 | 99.8 | CC(C)c1ccc(NC(=O)Cn2cnc3c2c(=O)n(C)c(=O)n3C)cc1 | inhibition [2]: 73.2%; IC50 [4]: 2100 nM; inhibition [7]: inactive
8 | < 50 |  |  | COc1ccc(NC(=O)Cn2ccc3c2c(=O)n(C)c(=O)n3C)cc1 | 
9 | < 50 |  |  | Cn1c(=O)c2c(ccn2CC(=O)Nc2ccc(S(=O)(=O)NCc3ccccc3)cc2)n(C)c1=O | 
10 | 99 | 94.4 | 97.1 | CCCCc1ccc(NC(=O)Cn2ccc3c2c(=O)n(C)c(=O)n3C)cc1 | inhibition [2]: 93.5%; IC50 [3]: 1100 nM
11 |  | 35.5 | 93.3 | CCCCCCc1ccc(NC(=O)Cn2ccc3c2c(=O)n(C)c(=O)n3C)cc1 | 
12 | < 50 |  |  | Cn1c(=O)c2c(ccn2CC(=O)Nc2ccc(C3CCCCC3)cc2)n(C)c1=O | 
13 |  | 92.4 | 99.4 | CCCCCCc1ccc(-c2csc(NC(=O)Cn3ccc4c3c(=O)n(C)c(=O)n4C)n2)cc1 | 
14 | < 50 |  |  | Cn1c(=O)c2c(ccn2CC(=O)Nc2ccc(F)c(F)c2)n(C)c1=O | 
15 |  | 58.3 | 80.2 | Cn1c(=O)c2c(ccn2CC(=O)Nc2nc(-c3ccc(C(F)(F)F)cc3)cs2)n(C)c1=O | 
16 | < 50 |  |  | Cn1c(=O)c2c(ccn2CC(=O)Nc2ccc(Cl)cc2)n(C)c1=O | 

Row | inhibition [1] [%] | inhibition [6] [%] | inhibition [8] [%] | Compound | also measured
17 | < 50 |  |  | Cc1ccc(CNC(=O)Cn2ccc3c2c(=O)n(C)c(=O)n3C)cc1 | 
18 | < 50 |  |  | Cn1c(=O)c2c(ccn2CC(=O)NCc2ccccc2)n(C)c1=O | 
19 |  | 12.4 | 85.4 | Cn1c(=O)c2c(ccn2CC(=O)Nc2ccc(I)cc2)n(C)c1=O | 
20 | 99.3 | 80.6 | 99.6 | Cn1c(=O)c2c(ccn2CC(=O)Nc2nc(-c3ccc(F)c(C(F)(F)F)c3)cs2)n(C)c1=O | inhibition [2]: 76.1%; IC50 [3]: 1300 nM; IC50 [4]: 1300 nM; inhibition [9]: Dose-dependent effect; inhibition [7]: inactive
21 | < 50 |  |  | Cn1c(=O)c2c(ccn2CC(=O)Nc2ccc(SC(F)(F)F)cc2)n(C)c1=O | 
22 | 98.9 | 45.2 | 90.1 | CC(=C\c1ccc(Cl)cc1)/C(C)=N/O [AP18 5] | inhibition [2]: 69.1%; IC50 [3]: 2200 nM; IC50 [4]: 3400 nM; inhibition [7]: inactive
23 | < 50 |  |  | CN(C(=O)Cn1ccc2c1c(=O)n(C)c(=O)n2C)c1ccc(F)cc1 | 
24 | < 50 |  |  | Cn1c(=O)c2c(ccn2CC(=O)NCCCc2ccccc2)n(C)c1=O | 
25 | < 50 |  |  | CCN(CC)S(=O)(=O)c1ccc(NC(=O)Cn2ccc3c2c(=O)n(C)c(=O)n3C)cc1 | 
26 | < 50 |  |  | Cn1c(=O)c2c(ccn2CC(=O)NC23CC4CC(CC(C4)C2)C3)n(C)c1=O | 
27 | < 50 |  |  | Cn1c(=O)c2c(ccn2CC(=O)Nc2cccc(I)c2)n(C)c1=O | 
28 | < 50 |  |  | Cn1c(=O)c2c(ccn2CC(=O)Nc2nc(-c3ccccc3)cs2)n(C)c1=O | 
29 | 99.1 | 58.8 | 99.7 | Cn1c(=O)c2c(ccn2CC(=O)Nc2ccc(C(F)(F)F)cc2)n(C)c1=O | inhibition [2]: 99%; IC50 [3]: 400 nM; inhibition [10]: 88.7%; IC50 [4]: 2800 nM; inhibition [9]: Dose-dependent effect; inhibition [7]: inactive
30 | < 50 |  |  | Cn1c(=O)c2c(ccn2CC(=O)Nc2nc(-c3ccc(I)cc3)cs2)n(C)c1=O | 
31 | < 50 |  |  | Cn1c(=O)c2c(ccn2CC(=O)NCCc2ccccc2)n(C)c1=O | 
32 | < 50 |  |  | CC(C)c1ccc(NC(=O)Cn2ccc3c2c(=O)n(C)c(=O)n3C)cc1 | 

Source: ChEMBL document CHEMBL1944607, “7-Substituted-pyrrolo[3,2-d]pyrimidine-2,4-dione derivatives as antagonists of the transient receptor potential ankyrin 1 (TRPA1) channel: a promising approach for treating pain and inflammation” (Bioorg Med Chem, 2012)
